Like-named read-outs stand apart in the source and are kept apart here.
Tests used:
[1] = tested on: KB (epidermoid carcinoma) cell line; assay: MTT cytotoxicity assay, KB cells; format: cell-based, human; settings: read-out: IC50, KB
[2] = tested on: A549 (non-small lung cancer) cell line; assay: MTT cytotoxicity assay, A549 cells; format: cell-based, human; settings: read-out: IC50, A549
[3] = tested on: HepG2 (hepatoma carcinoma) cell line; assay: MTT cytotoxicity assay, HepG2 cells; format: cell-based, human; settings: read-out: IC50, HepG2
[4] = tested on: MCF7 (breast cancer) cell line; assay: MTT cytotoxicity assay, MCF7 cells; format: cell-based, human; settings: read-out: IC50, MCF7
[5] = tested on: Hek-293 human embryonic kidney cells; assay: MTT cytotoxicity assay, Hek-293 cells; format: cell-based; settings: for fold lower cytotoxicity against Hek-293 cells than to A549: Hek-293 vs A549; for IC50: read-out: IC50, Hek-293
A549 cells [6] = assay: Cell cycle analysis by PI flow cytometry; format: cell-based, human; settings: 24 hours
Outline: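 A549 cells seeded at 3×10^5 per 25 cm² flask; exposed 24 h to test compound (0.45, 0.9, 1.8 μM) or DMSO 0.5%. Cells washed twice in PBS, fixed in ice-cold 70% ethanol at –20 °C for 2 h, pelleted, treated with RNase A (2.5 mg mL⁻¹) 15 min at 37 °C, stained 30 min with PI (1 mg mL⁻¹ stock), then flow cytometry for phase distribution.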

A549 cells [7] = assay: Annexin-V FITC and PI flow cytometry assay for apoptosis; format: cell-based, human; settings: 48 hours
Outline: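 A549 cells seeded at 5×10^5 per 25 cm² flask, treated 48 h with test compound (0.45, 0.9, 1.8 μM), DMSO 1% vehicle or camptothecin 2 μM. Harvested, washed in cold PBS, resuspended in binding buffer, stained with annexin V plus PI (1 mg mL⁻¹ stock), 15 min at 37 °C, diluted in binding buffer, analysed by flow cytometry. Quadrants: live, early apoptotic, late apoptotic, necrotic.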

Compound: O=C1OCC2=C1C1(C(=O)Nc3c(Br)cc(Br)cc31)C1=C(N2)C(=O)c2ccccc2C1=O (stereo not drawn) [Compound 7f, 5′,7′-Dibromo-3H-spiro[benzo[g]furo[3,4-b]quinoline-11,3′-indoline]-1,2′,5,10(4H)-tetraone]
- IC50 ([1]; Homo sapiens, KB, 72 h): 1.99 ± 0.22 µM
- IC50 ([2]; Homo sapiens, A549, 72 h): 900 ± 90 nM
- IC50 ([3]; Homo sapiens, HepG2, 72 h): 3.28 ± 0.39 µM
- IC50 ([4]; Homo sapiens, MCF7, 72 h): 1.84 ± 0.17 µM
- fold lower cytotoxicity against Hek-293 cells than to A549 [5]: about 7 fold
- IC50 ([5]; Homo sapiens, HEK293, 72 h): 6.7 ± 0.57 µM
- % G0/G1 (A549 cells [6]; A549, 0.45 μM): 36.01%
- % G2/M (A549 cells [6]; A549, 0.45 μM): 13.49%
- % S (A549 cells [6]; A549, 0.45 μM): 47.96%
- % G0/G1 (A549 cells [6]; A549, 0.9 μM): 26.63%
- % G2/M (A549 cells [6]; A549, 0.9 μM): 4.17%
- % S (A549 cells [6]; A549, 0.9 μM): 67.93%
- % G0/G1 (A549 cells [6]; A549, 1.8 μM): 20.81%
- % G2/M (A549 cells [6]; A549, 1.8 μM): 13.61%
- % S (A549 cells [6]; A549, 1.8 μM): 63.88%
- % early apoptosis cells (Q2-4) (A549 cells [7]; A549, 0.45 μM): 1.76%
- % late apoptosis cells (Q2-2) (A549 cells [7]; A549, 0.45 μM): 1.26%
- % necrotic cells (Q2-1) (A549 cells [7]; A549, 0.45 μM): 0.64%
- % total apoptosis cells (A549 cells [7]; A549, 0.45 μM): 3.02%
- % early apoptosis cells (Q2-4) (A549 cells [7]; A549, 0.9 μM): 3.13%
- % late apoptosis cells (Q2-2) (A549 cells [7]; A549, 0.9 μM): 1.83%
- % necrotic cells (Q2-1) (A549 cells [7]; A549, 0.9 μM): 0.94%
- % early apoptosis cells (Q2-4) (A549 cells [7]; A549, 1.8 μM): 12.68%
- % late apoptosis cells (Q2-2) (A549 cells [7]; A549, 1.8 μM): 6.72%
- % necrotic cells (Q2-1) (A549 cells [7]; A549, 1.8 μM): 2.53%
- % total apoptosis cells (A549 cells [7]; A549, 1.8 μM): 19.4%

Compound: Cc1c2ccncc2c(C)c2c1[nH]c1ccccc12 [Ellipticine, reference compound]
- IC50 ([2]; Homo sapiens, A549, 72 h): 1340 ± 80 nM
- IC50 ([3]; Homo sapiens, HepG2, 72 h): 2.07 ± 0.12 µM
- IC50 ([4]; Homo sapiens, MCF7, 72 h): 2.07 ± 0.16 µM
- IC50 ([5]; Homo sapiens, HEK293, 72 h): 5.64 ± 0.32 µM

Compound: O=C1OCC2=C1C1(C(=O)N(Cc3ccc(C(F)(F)F)cc3)c3ccccc31)C1=C(N2)C(=O)c2ccccc2C1=O (stereo not drawn) [Compound 7i, 1′-(4-(Trifluoromethyl)benzyl)-3H-spiro[benzo[g]furo[3,4-b]quinoline-11,3′-indoline]-1,2′,5,10(4H)-tetraone]
- IC50 ([1]; Homo sapiens, KB, 72 h): 4.65 ± 0.44 µM
- IC50 ([2]; Homo sapiens, A549, 72 h): 7370 ± 830 nM
- IC50 ([3]; Homo sapiens, HepG2, 72 h): 4.5 ± 0.48 µM
- IC50 ([4]; Homo sapiens, MCF7, 72 h): 3.72 ± 0.35 µM
- IC50 ([5]; Homo sapiens, HEK293, 72 h): 4.04 ± 0.42 µM

Compound: O=C1OCC2=C1C1(C(=O)N(Cc3ccccc3)c3ccccc31)C1=C(N2)C(=O)c2ccccc2C1=O (stereo not drawn) [Compound 7h, 1′-Benzyl-3H-spiro[benzo[g]furo[3,4-b]quinoline-11,3′-indoline]-1,2′,5,10(4H)-tetraone]
- IC50 ([1]; Homo sapiens, KB, 72 h): 3.96 ± 0.34 µM
- IC50 ([2]; Homo sapiens, A549, 72 h): 1710 ± 190 nM
- IC50 ([3]; Homo sapiens, HepG2, 72 h): 4.24 ± 0.38 µM
- IC50 ([4]; Homo sapiens, MCF7, 72 h): 3.73 ± 0.38 µM
- IC50 ([5]; Homo sapiens, HEK293, 72 h): 2.72 ± 0.19 µM

Compound: O=C1OCC2=C1C1(C(=O)N(Cc3ccc(Cl)cc3)c3ccccc31)C1=C(N2)C(=O)c2ccccc2C1=O (stereo not drawn) [Compound 7j, 1′-(4-Chlorobenzyl)-3H-spiro[benzo[g]furo[3,4-b]quinoline-11,3′-indoline]-1,2′,5,10(4H)-tetraone]
- IC50 ([1]; Homo sapiens, KB, 72 h): 5.6 ± 0.49 µM
- IC50 ([2]; Homo sapiens, A549, 72 h): 6540 ± 690 nM
- IC50 ([3]; Homo sapiens, HepG2, 72 h): 5.78 ± 0.61 µM
- IC50 ([4]; Homo sapiens, MCF7, 72 h): 4.09 ± 0.41 µM
- IC50 ([5]; Homo sapiens, HEK293, 72 h): 10.3 ± 1.06 µM

Compound: O=C1OCC2=C1C1(C(=O)Nc3ccccc31)C1=C(N2)C(=O)c2ccccc2C1=O (stereo not drawn) [Compound 7a, 3H-Spiro[benzo[g]furo[3,4-b]quinoline-11,3′-indoline]-1,2′,5,10(4H)-tetraone]
- IC50 ([1]; Homo sapiens, KB, 72 h): 5.33 ± 0.62 µM
- IC50 ([2]; Homo sapiens, A549, 72 h): 1980 ± 160 nM
- IC50 ([3]; Homo sapiens, HepG2, 72 h): 5.33 ± 0.62 µM
- IC50 ([4]; Homo sapiens, MCF7, 72 h): 1.95 ± 0.21 µM
- IC50 ([5]; Homo sapiens, HEK293, 72 h): 4.89 ± 0.44 µM

Compound: O=C1OCC2=C1C1(C(=O)N(Cc3ccc(C(F)(F)F)cc3)c3cc(Br)c(Br)cc31)C1=C(N2)C(=O)c2ccccc2C1=O (stereo not drawn) [Compound 7n, 5′,6′-Dibromo-1′-(4-(trifluoromethyl)benzyl)-3H-spiro[benzo[g]furo[3,4-b]quinoline-11,3′-indoline]-1,2′,5,10(4H)-tetraone]
- IC50 ([1]; Homo sapiens, KB, 72 h): 4.36 ± 0.4 µM
- IC50 ([2]; Homo sapiens, A549, 72 h): 1030 ± 130 nM
- IC50 ([3]; Homo sapiens, HepG2, 72 h): 6.74 ± 0.73 µM
- IC50 ([4]; Homo sapiens, MCF7, 72 h): 2.11 ± 0.24 µM
- fold lower cytotoxicity against Hek-293 cells than to A549 [5]: ~22 fold
- fold lower cytotoxicity against Hek-293 cells than to MCF7 ([5]; Hek-293 vs MCF7): about 11 fold
- IC50 ([5]; Homo sapiens, HEK293, 72 h): 22.9 ± 2.2 µM

Compound: CC[C@@]1(O)C(=O)OCc2c1cc1n(c2=O)Cc2cc3ccccc3nc2-1 [Camptothecin, reference compound]
- % early apoptosis cells (Q2-4) (A549 cells [7]; A549, 2 μM): 30.71%
- % late apoptosis cells (Q2-2) (A549 cells [7]; A549, 2 μM): 11.05%
- % necrotic cells (Q2-1) (A549 cells [7]; A549, 2 μM): 1.99%
- % total apoptosis cells (A549 cells [7]; A549, 2 μM): 41.76%

Compound: O=C1OCC2=C1C1(C(=O)N(Cc3ccc(C(F)(F)F)cc3)c3ccc(Cl)cc31)C1=C(N2)C(=O)c2ccccc2C1=O (stereo not drawn) [Compound 7l, 5′-Chloro-1′-(4-(trifluoromethyl)benzyl)-3H-spiro[benzo[g]furo[3,4-b]quinoline-11,3′-indoline]-1,2′,5,10(4H)-tetraone]
- IC50 ([1]; Homo sapiens, KB, 72 h): 17.8 ± 1.68 µM
- IC50 ([2]; Homo sapiens, A549, 72 h): 5930 ± 640 nM
- IC50 ([3]; Homo sapiens, HepG2, 72 h): 15.1 ± 1.7 µM
- IC50 ([4]; Homo sapiens, MCF7, 72 h): 13.4 ± 1.23 µM
- IC50 ([5]; Homo sapiens, HEK293, 72 h): > 27.7 µM

Compound: O=C1OCC2=C1C1(C(=O)Nc3ccc(Br)cc31)C1=C(N2)C(=O)c2ccccc2C1=O (stereo not drawn) [Compound 7d, 5′-Bromo-3H-spiro[benzo[g]furo[3,4-b]quinoline-11,3′-indoline]-1,2′,5,10(4H)-tetraone]
- IC50 ([1]; Homo sapiens, KB, 72 h): 4.75 ± 0.41 µM
- IC50 ([2]; Homo sapiens, A549, 72 h): 1620 ± 170 nM
- IC50 ([3]; Homo sapiens, HepG2, 72 h): 4.34 ± 0.41 µM
- IC50 ([4]; Homo sapiens, MCF7, 72 h): 2.07 ± 0.26 µM
- IC50 ([5]; Homo sapiens, HEK293, 72 h): 3.52 ± 0.37 µM

Compound: O=C1OCC2=C1C1(C(=O)Nc3ccc(Cl)cc31)C1=C(N2)C(=O)c2ccccc2C1=O (stereo not drawn) [Compound 7b, 5′-Chloro-3H-spiro[benzo[g]furo[3,4-b]quinoline-11,3′-indoline]-1,2′,5,10(4H)-tetraone]
- IC50 ([1]; Homo sapiens, KB, 72 h): 3.15 ± 0.21 µM
- IC50 ([2]; Homo sapiens, A549, 72 h): 1410 ± 120 nM
- IC50 ([3]; Homo sapiens, HepG2, 72 h): 2.32 ± 0.31 µM
- IC50 ([4]; Homo sapiens, MCF7, 72 h): 4.2 ± 0.5 µM
- IC50 ([5]; Homo sapiens, HEK293, 72 h): 3.32 ± 0.33 µM

Compound: Cc1ccc2c(c1)C1(C(=O)N2)C2=C(COC2=O)NC2=C1C(=O)c1ccccc1C2=O (stereo not drawn) [Compound 7c, 5′-Methyl-3H-spiro[benzo[g]furo[3,4-b]quinoline-11,3′-indoline]-1,2′,5,10(4H)-tetraone]
- IC50 ([1]; Homo sapiens, KB, 72 h): 3.46 ± 0.33 µM
- IC50 ([2]; Homo sapiens, A549, 72 h): 1910 ± 200 nM
- IC50 ([3]; Homo sapiens, HepG2, 72 h): 4.02 ± 0.45 µM
- IC50 ([4]; Homo sapiens, MCF7, 72 h): 4.17 ± 0.48 µM
- IC50 ([5]; Homo sapiens, HEK293, 72 h): 3.89 ± 0.4 µM

Compound: 4′,6′-Dimethyl-3H-spiro[benzo[g]furo[3,4-b]quinoline-11,3′-indoline]-1,2′,5,10(4H)-tetraone [Compound 7g]
- IC50 ([1]; MTT, 3 days incubation): 4.85 ± 0.41 µM
- IC50 ([2]; MTT, 3 days incubation): 1670 ± 170 nM
- IC50 ([3]; MTT, 3 days incubation): 6.74 ± 0.68 µM
- IC50 ([4]; MTT, 3 days incubation): 2.62 ± 0.22 µM
- IC50 ([5]; MTT, 3 days incubation): 7.27 ± 0.78 µM

Compound: O=C1OCC2=C1C1(C(=O)N(Cc3ccc(Br)cc3F)c3ccccc31)C1=C(N2)C(=O)c2ccccc2C1=O (stereo not drawn) [Compound 7k, 1′-(4-Bromo-2-fluorobenzyl)-3H-spiro[benzo[g]furo[3,4-b]quinoline-11,3′-indoline]-1,2′,5,10(4H)-tetraone]
- IC50 ([1]; Homo sapiens, KB, 72 h): 27.3 ± 2.15 µM
- IC50 ([2]; Homo sapiens, A549, 72 h): 14000 ± 1590 nM
- IC50 ([3]; Homo sapiens, HepG2, 72 h): 20.9 ± 2.36 µM
- IC50 ([4]; Homo sapiens, MCF7, 72 h): 15.1 ± 1.59 µM
- IC50 ([5]; Homo sapiens, HEK293, 72 h): > 28 µM

Compound: Cc1ccc2c(c1)N(Cc1ccc(Br)cc1F)C(=O)C21C2=C(COC2=O)NC2=C1C(=O)c1ccccc1C2=O (stereo not drawn) [Compound 7m, 1′-(4-Bromo-2-fluorobenzyl)-6′-methyl-3H-spiro[benzo[g]furo[3,4-b]quinoline-11,3′-indoline]-1,2′,5,10(4H)-tetraone]
- IC50 ([1]; Homo sapiens, KB, 72 h): 51.7 ± 1.78 µM
- IC50 ([2]; Homo sapiens, A549, 72 h): 13300 ± 700 nM
- IC50 ([3]; Homo sapiens, HepG2, 72 h): 47.5 ± 2.15 µM
- IC50 ([4]; Homo sapiens, MCF7, 72 h): 19.9 ± 0.89 µM
- IC50 ([5]; Homo sapiens, HEK293, 72 h): > 65 µM
